Assays:
Type in all cases: functional
[1] = test system: A549; assay: Growth inhibition of human A549/ATCC cells assessed as growth percentage at 10 uM incubated for 48 hrs by sulforhodamine B assay relative to control; conditions: A549, 48 h, read-out: Activity
Summary of the method: (§1)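 NCI-60 one-dose screen: cells in RPMI 1640 with 5% FBS and 2 mM L-glutamine, plated at 5,000–40,000 cells/well and preincubated 24 h at 37 °C, 5% CO2. Compound is added from a DMSO stock to a final 10 µM and incubated 48 h. Cells are TCA-fixed and stained with sulforhodamine B, read at 515 nm. Output is % growth versus untreated control, with a time-zero plate.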

[2] = test system: SR; assay: Growth inhibition of human SR cells assessed as growth percentage at 10 uM incubated for 48 hrs by sulforhodamine B assay relative to control; conditions: read-out: Activity
Summary of the method: (§2)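 NCI-60 single-dose screen. Cells were grown in RPMI 1640 with 5% FBS and 2 mM L-glutamine and plated at 5,000–40,000 cells/well. After an overnight preincubation at 37 °C in 5% CO2, compound was added at a final 10 µM from a DMSO stock, with DMSO/PBS controls. After 48 h, cells were TCA-fixed and stained with 0.4% SRB, and absorbance was read at 515 nm. Growth is given as a percentage of untreated control.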

[3] = test system: RPMI-8226; assay: Growth inhibition of human RPMI8226 cells assessed as growth percentage at 10 uM incubated for 48 hrs by sulforhodamine B assay relative to control; conditions: RPMI-8226, 48 h, read-out: Activity; summary of the method: as §2
[4] = test system: MOLT-4; assay: Growth inhibition of human MOLT4 cells assessed as growth percentage at 10 uM incubated for 48 hrs by sulforhodamine B assay relative to control; conditions: MOLT-4, 48 h, read-out: Activity
Summary of the method: (§3)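 NCI-60 one-dose screen. Cells in RPMI 1640 with 5% FBS and 2 mM L-glutamine, seeded at 5,000–40,000 cells/well according to doubling time, and preincubated overnight at 37 °C, 5% CO2. A time-zero plate was TCA-fixed at drug addition. Compound from DMSO stock, final 10 µM, 48 h; DMSO vehicle controls. Fixation with TCA, 10% final (16% for suspension cells). SRB stain, Tris solubilization, A515. Result given as % growth versus untreated cells.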

[5] = test system: EKVX; assay: Growth inhibition of human EKVX cells assessed as growth percentage at 10 uM incubated for 48 hrs by sulforhodamine B assay relative to control; conditions: read-out: Activity; summary of the method: as §1
[6] = test system: HOP-92; assay: Growth inhibition of human HOP92 cells assessed as growth percentage at 10 uM incubated for 48 hrs by sulforhodamine B assay relative to control; conditions: HOP-92, 48 h, read-out: Activity; summary of the method: as §3
[7] = test system: COLO 205; assay: Growth inhibition of human COLO205 cells assessed as growth percentage at 10 uM incubated for 48 hrs by sulforhodamine B assay relative to control; conditions: COLO 205, 48 h, read-out: Activity; summary of the method: as §1
[8] = test system: KM12; assay: Growth inhibition of human KM12 cells assessed as growth percentage at 10 uM incubated for 48 hrs by sulforhodamine B assay relative to control; conditions: KM12, 48 h, read-out: Activity; summary of the method: as §3
[9] = test system: SNB-19; assay: Growth inhibition of human SNB19 cells assessed as growth percentage at 10 uM incubated for 48 hrs by sulforhodamine B assay relative to control; conditions: SNB-19, 48 h, read-out: Activity; summary of the method: as §2
[10] = test system: U-251; assay: Growth inhibition of human U251 cells assessed as growth percentage at 10 uM incubated for 48 hrs by sulforhodamine B assay relative to control; conditions: U-251, 48 h, read-out: Activity; summary of the method: as §2
[11] = test system: LOX IMVI; assay: Growth inhibition of human LOXIMVI cells assessed as growth percentage at 10 uM incubated for 48 hrs by sulforhodamine B assay relative to control; conditions: read-out: Activity; summary of the method: as §3
[12] = test system: M14; assay: Growth inhibition of human M14 cells assessed as growth percentage at 10 uM incubated for 48 hrs by sulforhodamine B assay relative to control; conditions: M14, 48 h, read-out: Activity; summary of the method: as §3
[13] = test system: MDA-MB-435; assay: Growth inhibition of human MDA-MB-435 cells assessed as growth percentage at 10 uM incubated for 48 hrs by sulforhodamine B assay relative to control; conditions: MDA-MB-435, 48 h, read-out: Activity; summary of the method: as §3
[14] = test system: SK-MEL-28; assay: Growth inhibition of human SK-MEL-28 cells assessed as growth percentage at 10 uM incubated for 48 hrs by sulforhodamine B assay relative to control; conditions: SK-MEL-28, 48 h, read-out: Activity; summary of the method: as §2
[15] = test system: UACC-257; assay: Growth inhibition of human UACC257 cells assessed as growth percentage at 10 uM incubated for 48 hrs by sulforhodamine B assay relative to control; conditions: UACC-257, 48 h, read-out: Activity; summary of the method: as §2
[16] = test system: IGROV-1; assay: Growth inhibition of human IGROV1 cells assessed as growth percentage at 10 uM incubated for 48 hrs by sulforhodamine B assay relative to control; conditions: IGROV-1, 48 h, read-out: Activity; summary of the method: as §3
[17] = test system: OVCAR-5; assay: Growth inhibition of human OVCAR5 cells assessed as growth percentage at 10 uM incubated for 48 hrs by sulforhodamine B assay relative to control; conditions: OVCAR-5, 48 h, read-out: Activity; summary of the method: as §2
[18] = test system: NCI/ADR-RES; assay: Growth inhibition of human NCI/ADR-RES cells assessed as growth percentage at 10 uM incubated for 48 hrs by sulforhodamine B assay relative to control; conditions: read-out: Activity; summary of the method: as §3
[19] = test system: SK-OV-3; assay: Growth inhibition of human SKOV3 cells assessed as growth percentage at 10 uM incubated for 48 hrs by sulforhodamine B assay relative to control; conditions: SK-OV-3, 48 h, read-out: Activity; summary of the method: as §2
[20] = test system: CAKI-1; assay: Growth inhibition of human Caki1 cells assessed as growth percentage at 10 uM incubated for 48 hrs by sulforhodamine B assay relative to control; conditions: CAKI-1, 48 h, read-out: Activity; summary of the method: as §1
[21] = test system: PC-3; assay: Growth inhibition of human PC3 cells assessed as growth percentage at 10 uM incubated for 48 hrs by sulforhodamine B assay relative to control; conditions: PC-3, 48 h, read-out: Activity; summary of the method: as §2
[22] = test system: DU-145; assay: Growth inhibition of human DU145 cells assessed as growth percentage at 10 uM incubated for 48 hrs by sulforhodamine B assay relative to control; conditions: DU-145, 48 h, read-out: Activity; summary of the method: as §1
[23] = test system: MCF7; assay: Growth inhibition of human MCF7 cells assessed as growth percentage at 10 uM incubated for 48 hrs by sulforhodamine B assay relative to control; conditions: MCF7, 48 h, read-out: Activity; summary of the method: as §3
[24] = test system: MDA-MB-231; assay: Growth inhibition of human MDA-MB-231 cells assessed as growth percentage at 10 uM incubated for 48 hrs by sulforhodamine B assay relative to control; conditions: MDA-MB-231, 48 h, read-out: Activity; summary of the method: as §3
[25] = test system: Hs-578T; assay: Growth inhibition of human Hs 578T cells assessed as growth percentage at 10 uM incubated for 48 hrs by sulforhodamine B assay relative to control; conditions: read-out: Activity; summary of the method: as §3
[26] = test system: T47D; assay: Growth inhibition of human T47D cells assessed as growth percentage at 10 uM incubated for 48 hrs by sulforhodamine B assay relative to control; conditions: read-out: Activity; summary of the method: as §2
[27] = test system: SNB-75; assay: Growth inhibition of human SNB75 cells assessed as growth percentage at 10 uM incubated for 48 hrs by sulforhodamine B assay relative to control; conditions: SNB-75, 48 h, read-out: Activity; summary of the method: as §2

Compound	growth at 10 µM [1] [%]	growth at 10 µM [3] [%]	growth at 10 µM [4] [%]	growth at 10 µM [5] [%]	growth at 10 µM [6] [%]	growth at 10 µM [7] [%]	growth at 10 µM [8] [%]	growth at 10 µM [9] [%]	growth at 10 µM [10] [%]	growth at 10 µM [11] [%]	growth at 10 µM [12] [%]	growth at 10 µM [14] [%]	growth at 10 µM [15] [%]	growth at 10 µM [16] [%]	growth at 10 µM [17] [%]	growth at 10 µM [18] [%]	growth at 10 µM [19] [%]	growth at 10 µM [20] [%]	growth at 10 µM [21] [%]	growth at 10 µM [22] [%]	further results
COCCOC(=O)C1=C(C)NC(=S)NC1c1ccc2c(c1)OCO2 (racemic)	101	105	96.9	105	108	117	100	100	104	101	104	114	90.2	105	109	103	103	99.8	95.7	108	growth at 10 µM [2]: 95.5%; growth at 10 µM [13]: 104%; growth at 10 µM [23]: 89.6%; growth at 10 µM [24]: 105%; growth at 10 µM [25]: 104%; growth at 10 µM [26]: 94.8%
COCCOC(=O)C1=C(C)NC(=S)N(C(C)=O)C1c1ccc2c(c1)OCO2 (racemic)	99.2	97.7	103	94.1	85.4	100	95.9	99.3	94.8	97.2	96.1	106	95.3	106	102	99.8	97	97.4	97.8	106	growth at 10 µM [27]: 83%; growth at 10 µM [13]: 103%; growth at 10 µM [23]: 102%; growth at 10 µM [24]: 97.8%; growth at 10 µM [25]: 93.7%; growth at 10 µM [26]: 86.9%
CC1=C(C(=O)OCc2ccccc2)C(c2ccc3c(c2)OCO3)n2c(nc3ccccc32)N1 (racemic)	34 to 47.1	39.9	37.1 to 41	42 to 64.4	32 to 78.5	37.2 to 43	15 to 17.3	33 to 41.6	31 to 36.3	34.6 to 38	28.1 to 35	52 to 61.8	34 to 60.4	36 to 41.4	53 to 64.4	20 to 23.2	27 to 41.7	24 to 34.3	35 to 41.1	49 to 53.5	growth at 10 µM [2]: 9.81 to 43%; growth at 10 µM [23]: 9 to 20.6%; growth at 10 µM [24]: 64 to 68.6%; growth at 10 µM [25]: 0.75 to 14%; growth at 10 µM [26]: 31 to 40.9%
CC1=C(C(=O)OCc2ccccc2)C(c2ccc3c(c2)OCO3)NC(=S)N1 (racemic)	93.7	76.5	78.2	97.5	99	117	91.9	103	95.8	98.5	102	106	96.7	97.6	100	105	109	81.8	85.2	101	growth at 10 µM [2]: 77.2%; growth at 10 µM [13]: 93.6%; growth at 10 µM [23]: 86.8%; growth at 10 µM [24]: 105%; growth at 10 µM [25]: 90.2%; growth at 10 µM [26]: 74%
